What was measured:
Type in all cases: functional, Salmonella enterica subsp. enterica serovar Typhimurium
Salmonella typhimurium [1] = experiment: Antimicrobial activity against Salmonella enterica serovar Typhimurium S21-2 gyrA+ with ParC S80I mutation
Procedure, shortened: (§1)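 MICs measured by broth microdilution on the Sensititre automated system and interpreted by CLSI broth microdilution standards. Ciprofloxacin was also tested by agar dilution, widening the range to 0.0075–128 μg/ml. Quality control strains were E. coli ATCC 25922 and 35218, E. faecalis ATCC 29212, S. aureus ATCC 29213 and P. aeruginosa ATCC 27853.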

Salmonella typhimurium [2] = experiment: Antimicrobial activity against Salmonella enterica serovar Typhimurium CHS38 gyrA+ with GyrA D87G mutation; procedure, shortened: as §1
Salmonella typhimurium [3] = experiment: Antimicrobial activity against Salmonella enterica serovar Typhimurium CHS38 tolC::Kan with GyrA D87G mutation; procedure, shortened: as §1
Salmonella typhimurium [4] = experiment: Antimicrobial activity against Salmonella enterica serovar Typhimurium CS3 with GyrA S83F, D87N, ParC S80I mutation; procedure, shortened: as §1
Salmonella typhimurium [5] = experiment: Antimicrobial activity against Salmonella enterica serovar Typhimurium S21-2 tolC::Kan with GyrA S83F, ParC S80I mutation; procedure, shortened: as §1
Salmonella typhimurium [6] = experiment: Antimicrobial activity against Salmonella enterica serovar Typhimurium CHS18 gyrA+ with GyrA S38F mutation; procedure, shortened: as §1
Salmonella typhimurium [7] = experiment: Antimicrobial activity against Salmonella enterica serovar Typhimurium CS9 with GyrA S83F, D87N, ParC S80I mutation; procedure, shortened: as §1
Salmonella typhimurium [8] = experiment: Antimicrobial activity against Salmonella enterica serovar Typhimurium CS1 acrAB::Kan with GyrA S83F, D87N, ParC S80I mutation; procedure, shortened: as §1
Salmonella typhimurium [9] = experiment: Antimicrobial activity against Salmonella enterica serovar Typhimurium CS1 with GyrA S83F, D87N, ParC S80I mutation; procedure, shortened: as §1
Salmonella typhimurium [10] = experiment: Antimicrobial activity against Salmonella enterica serovar Typhimurium CS1 gyrA+ with GyrA S83F, D87N, ParC S80I mutation; procedure, shortened: as §1
Salmonella typhimurium [11] = experiment: Antimicrobial activity against Salmonella enterica serovar Typhimurium S21-1 gyrA+; procedure, shortened: as §1
Salmonella typhimurium [12] = experiment: Antimicrobial activity against Salmonella enterica serovar Typhimurium CS3 tolC::Kan with GyrA S83F, D87N, parC S80I mutation; procedure, shortened: as §1
Salmonella typhimurium [13] = experiment: Antimicrobial activity against Salmonella enterica serovar Typhimurium CS9 tolC::Kan with GyrA S83F, D87N, ParC S80I mutation; procedure, shortened: as §1
Salmonella typhimurium [14] = experiment: Antimicrobial activity against Salmonella enterica serovar Typhimurium S21-3 tolC::Kan with GyrA S83F, ParC S80I mutation; procedure, shortened: as §1
Salmonella typhimurium [15] = experiment: Antimicrobial activity against Salmonella enterica serovar Typhimurium CS9 gyrA+ with GyrA S83F, D87N, ParC S80I mutation; procedure, shortened: as §1
Salmonella typhimurium [16] = experiment: Antimicrobial activity against Salmonella enterica serovar Typhimurium CHS14 tolC::Kan with GyrA D87G mutant; procedure, shortened: as §1
Salmonella typhimurium [17] = experiment: Antimicrobial activity against Salmonella enterica serovar Typhimurium S21-4 tolC::Kan with GyrA S83F, ParC S80I mutation; procedure, shortened: as §1
Salmonella typhimurium [18] = experiment: Antimicrobial activity against Salmonella enterica serovar Typhimurium CS3 gyrA+ with GyrA S83F, D87N, ParC S80I mutation; procedure, shortened: as §1
Salmonella typhimurium [19] = experiment: Antimicrobial activity against Salmonella enterica serovar Typhimurium CHS38 with GyrA D87G mutation; procedure, shortened: as §1
Salmonella typhimurium [20] = experiment: Antimicrobial activity against Salmonella enterica serovar Typhimurium S21-3 gyrA+ with ParC S80I mutation; procedure, shortened: as §1
Salmonella typhimurium [21] = experiment: Antimicrobial activity against Salmonella enterica serovar Typhimurium CHS14 with GyrA D87G mutation; procedure, shortened: as §1
Salmonella typhimurium [22] = experiment: Antimicrobial activity against Salmonella enterica serovar Typhimurium CHS18 acrAB::Kan with GyrA S38F mutation; procedure, shortened: as §1
Salmonella typhimurium [23] = experiment: Antimicrobial activity against Salmonella enterica serovar Typhimurium CS1 tolC::Kan with GyrA S83F, D87N, ParC S80I mutation; procedure, shortened: as §1
Salmonella typhimurium [24] = experiment: Antimicrobial activity against Salmonella enterica serovar Typhimurium S21-3 with GyrA S83F, ParC S80I mutation; procedure, shortened: as §1
Salmonella typhimurium [25] = experiment: Antimicrobial activity against Salmonella enterica serovar Typhimurium CHS18 with GyrA S38F mutation; procedure, shortened: as §1
Salmonella typhimurium [26] = experiment: Antimicrobial activity against Salmonella enterica serovar Typhimurium CS3 acrAB::Kan with GyrA S83F, D87N, ParC S80I mutation; procedure, shortened: as §1
Salmonella typhimurium [27] = experiment: Antimicrobial activity against Salmonella enterica serovar Typhimurium CHS14 gyrA+ with GyrA D87G mutation; procedure, shortened: as §1
Salmonella typhimurium [28] = experiment: Antimicrobial activity against Salmonella enterica serovar Typhimurium CS9 acrAB::Kan with GyrA S83F, D87N, ParC S80I mutation; procedure, shortened: as §1
Salmonella typhimurium [29] = experiment: Antimicrobial activity against Salmonella enterica serovar Typhimurium S21 acrAB::Kan
Procedure, shortened: (§2)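 MICs by automated broth microdilution panels, interpreted to CLSI broth microdilution standards. Ciprofloxacin additionally tested by agar dilution across 0.0075 to 128 μg/ml. Quality control strains: E. coli ATCC 25922 and 35218, Enterococcus faecalis ATCC 29212, S. aureus ATCC 29213, P. aeruginosa ATCC 27853. Test strains are kanamycin-marked deletion mutants of ground-beef isolate S21.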

Salmonella typhimurium [30] = experiment: Antimicrobial activity against Salmonella enterica serovar Typhimurium S21; procedure, shortened: as §1
Salmonella typhimurium [31] = experiment: Antimicrobial activity against Salmonella enterica serovar Typhimurium CHS18 tolC::Kan with GyrA S38F mutation; procedure, shortened: as §1
Salmonella typhimurium [32] = experiment: Antimicrobial activity against Salmonella enterica serovar Typhimurium S21-1 GyrA S83F mutant; procedure, shortened: as §1
Salmonella typhimurium [33] = experiment: Antimicrobial activity against Salmonella enterica serovar Typhimurium S21-2 acrAB::Kan with GyrA S83F, ParC S80I mutation; procedure, shortened: as §1
Salmonella typhimurium [34] = experiment: Antimicrobial activity against Salmonella enterica serovar Typhimurium S21-4 with GyrA S83F, ParC S80I mutation; procedure, shortened: as §1
Salmonella typhimurium [35] = experiment: Antimicrobial activity against Salmonella enterica serovar Typhimurium S21-2 with GyrA S83F, ParC S80I mutation; procedure, shortened: as §1
Salmonella typhimurium [36] = experiment: Antimicrobial activity against Salmonella enterica serovar Typhimurium S21-4 acrAB::Kan with GyrA S83F, ParC S80I mutation; procedure, shortened: as §1
Salmonella typhimurium [37] = experiment: Antimicrobial activity against Salmonella enterica serovar Typhimurium S21-3 acrAB::Kan with GyrA S83F, ParC S80I mutation; procedure, shortened: as §1
Salmonella typhimurium [38] = experiment: Antimicrobial activity against Salmonella enterica serovar Typhimurium S21-4 gyrA+ with ParC S80I mutation; procedure, shortened: as §1
Salmonella typhimurium [39] = experiment: Antimicrobial activity against Salmonella enterica serovar Typhimurium S21 tolC::Kan; procedure, shortened: as §2
Salmonella typhimurium [40] = experiment: Antimicrobial activity against Salmonella enterica serovar Typhimurium CHS14 acrAB::Kan with GyrA D87G mutation; procedure, shortened: as §1
Salmonella typhimurium [41] = experiment: Antimicrobial activity against Salmonella enterica serovar Typhimurium CHS38 acrAB::Kan with GyrA D87G mutation; procedure, shortened: as §1
Salmonella typhimurium [42] = experiment: Antimicrobial activity against Salmonella enterica serovar Typhimurium S21 gyrA+; procedure, shortened: as §1
Salmonella typhimurium [43] = experiment: Antimicrobial activity against Salmonella enterica serovar Typhimurium S21-1 tolC::Kan with GyrA S83F mutation; procedure, shortened: as §1
Salmonella typhimurium [44] = experiment: Antimicrobial activity against Salmonella enterica serovar Typhimurium GyrA S21-1 acrAB::Kan with GyrA S83F mutation; procedure, shortened: as §1

Measured: MIC

CC(=O)OCC1=C(C(=O)O)N2C(=O)[C@@H](NC(=O)Cc3cccs3)[C@H]2SC1 [CEPHALOTHIN]
4 µg/mL: Salmonella typhimurium [6] | Salmonella typhimurium [21] | Salmonella typhimurium [25]
< 2 µg/mL: Salmonella typhimurium [16] | Salmonella typhimurium [27] | Salmonella typhimurium [29] | Salmonella typhimurium [30] | Salmonella typhimurium [39] | Salmonella typhimurium [40] | Salmonella typhimurium [42]
2 µg/mL: Salmonella typhimurium [22] | Salmonella typhimurium [31]
16 µg/mL: Salmonella typhimurium [2] | Salmonella typhimurium [4] | Salmonella typhimurium [7] | Salmonella typhimurium [9]
> 32 µg/mL: Salmonella typhimurium [1] | Salmonella typhimurium [20] | Salmonella typhimurium [24] | Salmonella typhimurium [34] | Salmonella typhimurium [35] | Salmonella typhimurium [38]
not listed: Salmonella typhimurium [43] | Salmonella typhimurium [44]
8 µg/mL: all other assays above

CCn1cc(C(=O)O)c(=O)c2ccc(C)nc21 [NALIDIXIC ACID]
16 µg/mL: Salmonella typhimurium [16] | Salmonella typhimurium [22]
128 µg/mL: Salmonella typhimurium [21]
1 µg/mL: Salmonella typhimurium [29] | Salmonella typhimurium [39] | Salmonella typhimurium [41]
0.5 µg/mL: Salmonella typhimurium [3]
4 µg/mL: Salmonella typhimurium [10] | Salmonella typhimurium [11] | Salmonella typhimurium [15] | Salmonella typhimurium [18] | Salmonella typhimurium [27] | Salmonella typhimurium [30] | Salmonella typhimurium [42]
256 µg/mL: Salmonella typhimurium [12] | Salmonella typhimurium [13] | Salmonella typhimurium [23] | Salmonella typhimurium [25] | Salmonella typhimurium [32]
8 µg/mL: Salmonella typhimurium [2] | Salmonella typhimurium [40]
32 µg/mL: Salmonella typhimurium [6] | Salmonella typhimurium [14] | Salmonella typhimurium [43] | Salmonella typhimurium [19] | Salmonella typhimurium [31] | Salmonella typhimurium [44]
64 µg/mL: Salmonella typhimurium [1] | Salmonella typhimurium [5] | Salmonella typhimurium [33] | Salmonella typhimurium [37]
> 256 µg/mL: all other assays above

O=C(O)c1cn(-c2ccc(F)cc2)c2cc(N3CCNCC3)c(F)cc2c1=O [SARAFLOXACIN]
8 µg/mL: Salmonella typhimurium [35]
0.25 µg/mL: Salmonella typhimurium [1] | Salmonella typhimurium [21] | Salmonella typhimurium [25]
> 16 µg/mL: Salmonella typhimurium [7] | Salmonella typhimurium [24] | Salmonella typhimurium [34]
2 µg/mL: Salmonella typhimurium [38]
4 µg/mL: Salmonella typhimurium [8] | Salmonella typhimurium [12] | Salmonella typhimurium [13] | Salmonella typhimurium [23] | Salmonella typhimurium [26] | Salmonella typhimurium [28]
0.12 µg/mL: Salmonella typhimurium [43] | Salmonella typhimurium [19] | Salmonella typhimurium [44]
1 µg/mL: Salmonella typhimurium [20] | Salmonella typhimurium [32]
0.5 µg/mL: Salmonella typhimurium [5] | Salmonella typhimurium [14] | Salmonella typhimurium [17] | Salmonella typhimurium [33] | Salmonella typhimurium [36] | Salmonella typhimurium [37]
< 0.015 µg/mL: Salmonella typhimurium [2] | Salmonella typhimurium [3] | Salmonella typhimurium [16] | Salmonella typhimurium [29] | Salmonella typhimurium [39] | Salmonella typhimurium [40]
0.06 µg/mL: Salmonella typhimurium [6] | Salmonella typhimurium [10] | Salmonella typhimurium [18]
16 µg/mL: Salmonella typhimurium [4] | Salmonella typhimurium [9]
0.03 µg/mL: all other assays above

From ChEMBL document CHEMBL1142136, “Contribution of target gene mutations and efflux to decreased susceptibility of Salmonella enterica serovar typhimurium to fluoroquinolones and other antimicrobials” (2007)
